From ChEMBL document CHEMBL1133458, “Synthesis and pharmacological evaluation of thiopyran analogues of the dopamine D3 receptor-selective agonist (4aR,10bR)-(+)-trans-3,4,4a,10b-tetrahydro-4-n-propyl-2H,5H [1]b enzopyrano[4,3-b]-1,4-oxazin-9-ol (PD 128907)” (J Med Chem, 2000)

How the values were obtained:
[1] = target: T1, 5-hydroxytryptamine receptor 1A (Rattus norvegicus, UniProt P19327); experiment: Tested for binding affinity by measuring displacement of [3H]8-OH-DPAT from rat serotonin 5-hydroxytryptamine 1A receptor in rat hippocampus; format: tissue-based
T1 sequence (P19327 whole entry): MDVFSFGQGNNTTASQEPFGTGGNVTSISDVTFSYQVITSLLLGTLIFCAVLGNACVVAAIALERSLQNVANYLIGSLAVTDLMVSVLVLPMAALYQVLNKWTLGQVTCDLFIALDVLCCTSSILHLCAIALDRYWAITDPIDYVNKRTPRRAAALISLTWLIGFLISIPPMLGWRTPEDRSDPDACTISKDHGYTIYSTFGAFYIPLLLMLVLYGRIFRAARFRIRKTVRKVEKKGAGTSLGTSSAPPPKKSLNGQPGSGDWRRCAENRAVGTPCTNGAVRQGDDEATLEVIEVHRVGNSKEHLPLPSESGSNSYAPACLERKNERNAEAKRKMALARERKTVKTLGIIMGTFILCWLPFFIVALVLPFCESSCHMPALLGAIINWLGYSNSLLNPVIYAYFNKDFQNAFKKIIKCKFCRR
In short: (§1)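 Rat brain binding: hippocampal 5HT1A with [3H]8-OH-DPAT, cortical 5HT2 with [3H]ketanserin as radioligand; values means of three separate experiments, varying no more than 25%.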

D(2) dopamine receptor [2] = target: D(2) dopamine receptor (Rattus norvegicus, UniProt P61169); experiment: Agonist activity by measuring the [3H]thymidine uptake against Dopamine receptor D2L from rat; format: functional
D(2) dopamine receptor [3] = target: T2, D(2) dopamine receptor (Homo sapiens, UniProt P14416); experiment: Human Dopamine receptor D2L affinities to determine agonist activity, using [3H]N-0437 as radioligand; format: functional
D(2) dopamine receptor [4] = target: T2, D(2) dopamine receptor; experiment: Tested for antagonist binding affinity by measuring displacement of [3H]spiperone from Human Dopamine receptor D2L expressed in CHO K-1 cells; format: cell-based
In short: (§2)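 Displacement of antagonist radioligand [3H]spiperone from D2L or D4.2 receptors; Ki values are means of three separate experiments varying by no more than 25%.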

D(3) dopamine receptor [5] = target: D(3) dopamine receptor (Homo sapiens, UniProt P35462); experiment: Tested for antagonist binding affinity by measuring displacement of [3H]spiperone from Human Dopamine receptor D3 expressed in CHO K-1 cells; format: cell-based
D(3) dopamine receptor [6] = target: T3, D(3) dopamine receptor (Rattus norvegicus, UniProt P19020); experiment: Agonist activity by measuring the [3H]-thymidine uptake against Dopamine receptor D3 from rat; format: functional
D(4) dopamine receptor [7] = target: T4, D(4) dopamine receptor (Homo sapiens, UniProt P21917); experiment: Tested for antagonist binding affinity by measuring displacement of [3H]spiperone from Human Dopamine receptor D4 expressed in CHO K-1 cells; format: cell-based; in short: as §2
T4 sequence (P21917 whole entry): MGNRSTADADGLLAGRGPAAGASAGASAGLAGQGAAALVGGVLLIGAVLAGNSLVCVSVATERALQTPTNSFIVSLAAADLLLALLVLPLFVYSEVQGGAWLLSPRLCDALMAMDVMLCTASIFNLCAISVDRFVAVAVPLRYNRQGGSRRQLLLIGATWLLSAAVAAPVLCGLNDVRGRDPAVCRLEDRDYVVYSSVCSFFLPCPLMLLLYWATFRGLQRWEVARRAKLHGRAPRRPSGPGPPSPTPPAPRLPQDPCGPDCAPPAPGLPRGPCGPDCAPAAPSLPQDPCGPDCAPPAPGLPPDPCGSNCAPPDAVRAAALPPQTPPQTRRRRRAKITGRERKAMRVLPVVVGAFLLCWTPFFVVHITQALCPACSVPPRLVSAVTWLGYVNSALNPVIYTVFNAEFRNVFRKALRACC

[8] = target: Serotonin 2 (5-HT2) receptor (Rattus norvegicus, UniProt P30994+P08909+P14842); experiment: Tested for binding affinity by measuring displacement of [3H]ketanserin from rat serotonin 5-hydroxytryptamine 2 receptor in rat cortex; in short: as §1
D(2) dopamine receptor [9] = target: T2, D(2) dopamine receptor; experiment: Tested for agonist binding affinity by measuring displacement of [3H]NPA from Human Dopamine receptor D2L expressed in CHO K-1 cells; format: cell-based
In short: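 Agonist-state D2L affinity measured by displacement of [3H]NPA (N-propylnorapomorphine); Ki values are means of three separate experiments varying by no more than 25%.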

[10] = target: D(3) dopamine receptor (Rattus norvegicus) (UniProt P19020); experiment: (§3) Intrinsic activity (IA) by the mitogenesis assay; format: functional
D(3) dopamine receptor [11] = target: T3, D(3) dopamine receptor; experiment: Agonist activity by measuring the [3H]thymidine uptake against Dopamine receptor D3 from rat; format: functional
Rattus norvegicus [12] = species on record: Rattus norvegicus; experiment: Flat body posture after 30 min in 4 reserpinized rats; format: functional
In short: (§4)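 Male Wistar rats (180-200 g) given reserpine 10 mg/kg sc 18-24 h before; test drug in ethanol/saline, 1 mL/kg sc in neck after acclimation in single boxes; number of rats showing the behaviour during first 30 min after injection recorded; saline n=8.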

Rattus norvegicus [13] = species on record: Rattus norvegicus; experiment: Lower lip retraction after 30 min in 4 reserpinized rats; format: functional; in short: as §4
Rattus norvegicus [14] = species on record: Rattus norvegicus; experiment: Yawning after 30 min in reserpinized rats; format: functional
In short: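 Male Wistar rats (180-200 g) reserpinized with 10 mg/kg sc reserpine 18-24 h prior; drug dissolved in a few drops warmed 96% ethanol then saline, 1 mL/kg sc; yawns counted per rat over first 30 min post-injection, mean ± SEM.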

Rattus norvegicus [15] = species on record: Rattus norvegicus; experiment: Sniffing after 30 min in 4 reserpinized rats; format: functional; in short: as §4
[16] = target: D(3) dopamine receptor (Rattus norvegicus) (UniProt P19020); experiment: as §3
[17] = target: D(3) dopamine receptor (Rattus norvegicus) (UniProt P19020); experiment: Antagonist activity by measuring the inhibition of quinpirole stimulated [3H]- thymidine uptake against Dopamine receptor D3; the compound is active; format: functional; settings: filed as antagonist
[18] = target: T1, 5-hydroxytryptamine receptor 1A; experiment: Tested for binding affinity by measuring displacement of [3H]8-OH-DPAT from rat serotonin 5-hydroxytryptamine 1A receptor in rat hippocampus; NA means Not Active; format: tissue-based
In short: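 Rat hippocampal 5HT1A receptors labelled with [3H]8-OH-DPAT; values are means of three separate experiments varying by no more than 25%.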

D(4) dopamine receptor [19] = target: T4, D(4) dopamine receptor; experiment: Tested for antagonist binding affinity by measuring displacement of [3H]-spiperone from Human Dopamine receptor D4 expressed in CHO K-1 cells; format: cell-based
In short: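 Antagonist-radioligand binding: displacement of [3H]spiperone from D4.2 dopamine receptors; Ki values means of three separate experiments, varying no more than 25%.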

Chain of D(3) dopamine receptor (Homo sapiens, UniProt P35462) (P35462 whole entry): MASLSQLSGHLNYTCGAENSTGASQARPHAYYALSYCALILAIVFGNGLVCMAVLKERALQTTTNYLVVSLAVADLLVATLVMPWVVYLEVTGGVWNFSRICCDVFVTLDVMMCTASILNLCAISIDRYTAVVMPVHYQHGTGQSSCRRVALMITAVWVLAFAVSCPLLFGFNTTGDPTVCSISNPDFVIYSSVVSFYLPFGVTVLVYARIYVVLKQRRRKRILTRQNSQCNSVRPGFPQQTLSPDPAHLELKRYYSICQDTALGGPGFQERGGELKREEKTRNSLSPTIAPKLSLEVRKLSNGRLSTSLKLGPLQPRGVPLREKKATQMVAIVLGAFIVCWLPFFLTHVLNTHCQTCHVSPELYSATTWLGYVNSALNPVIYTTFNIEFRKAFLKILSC
T2 sequence (P14416 whole entry): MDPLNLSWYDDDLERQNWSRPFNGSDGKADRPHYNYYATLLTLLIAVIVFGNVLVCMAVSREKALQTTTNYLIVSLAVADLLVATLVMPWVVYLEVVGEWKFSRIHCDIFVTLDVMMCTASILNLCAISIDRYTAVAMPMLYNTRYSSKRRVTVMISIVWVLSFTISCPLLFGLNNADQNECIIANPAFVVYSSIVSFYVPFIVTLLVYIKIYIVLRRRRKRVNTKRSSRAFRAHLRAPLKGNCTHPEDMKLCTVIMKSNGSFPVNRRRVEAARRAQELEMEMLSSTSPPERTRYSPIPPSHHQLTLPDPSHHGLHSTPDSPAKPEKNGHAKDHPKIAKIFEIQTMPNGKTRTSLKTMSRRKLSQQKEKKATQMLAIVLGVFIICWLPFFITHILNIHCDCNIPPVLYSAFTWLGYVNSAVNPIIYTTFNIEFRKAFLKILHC
Chain of D(2) dopamine receptor (Rattus norvegicus, UniProt P61169) (P61169 whole entry): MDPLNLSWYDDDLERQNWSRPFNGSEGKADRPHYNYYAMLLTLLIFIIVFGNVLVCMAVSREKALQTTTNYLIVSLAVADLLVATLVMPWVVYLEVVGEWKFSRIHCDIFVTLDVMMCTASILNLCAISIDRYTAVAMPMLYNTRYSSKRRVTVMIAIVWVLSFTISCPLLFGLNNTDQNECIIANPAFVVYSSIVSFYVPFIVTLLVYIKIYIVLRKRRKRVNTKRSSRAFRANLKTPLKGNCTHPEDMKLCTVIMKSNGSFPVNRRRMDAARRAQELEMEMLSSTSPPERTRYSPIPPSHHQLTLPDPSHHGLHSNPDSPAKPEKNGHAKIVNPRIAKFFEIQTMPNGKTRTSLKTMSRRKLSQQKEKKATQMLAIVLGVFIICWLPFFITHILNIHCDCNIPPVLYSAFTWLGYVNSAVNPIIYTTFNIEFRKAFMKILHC
Chain of D(3) dopamine receptor (Rattus norvegicus) (P19020 whole entry): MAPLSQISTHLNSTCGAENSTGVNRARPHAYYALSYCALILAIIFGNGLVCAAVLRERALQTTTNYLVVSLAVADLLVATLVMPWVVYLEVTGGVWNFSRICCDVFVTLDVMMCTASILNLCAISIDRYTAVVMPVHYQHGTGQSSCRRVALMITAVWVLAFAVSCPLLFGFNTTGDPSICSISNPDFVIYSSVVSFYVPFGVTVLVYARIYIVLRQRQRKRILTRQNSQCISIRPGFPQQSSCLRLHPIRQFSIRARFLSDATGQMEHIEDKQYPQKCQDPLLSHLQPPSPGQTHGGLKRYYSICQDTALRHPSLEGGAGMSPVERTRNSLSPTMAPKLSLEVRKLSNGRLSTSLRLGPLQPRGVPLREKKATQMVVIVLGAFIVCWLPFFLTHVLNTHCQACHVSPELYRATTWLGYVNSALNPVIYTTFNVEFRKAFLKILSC
T3 sequence (P19020 whole entry): as above

CCCN1CCO[C@@H]2c3cc(O)ccc3OC[C@H]21 [listing 1 of 2 here]
Ki [1]: 1670 nM | EC50 (D(2) dopamine receptor [2]): 5.7 nM | Ki (D(2) dopamine receptor [3]): 42 nM | Ki (D(2) dopamine receptor [4]): 1180 nM | Ki (D(3) dopamine receptor [5]): 1.4 nM | EC50 (D(3) dopamine receptor [6]): 0.36 nM | Ki (D(4) dopamine receptor [7]): 169 nM

CCCN1CCO[C@@H]2c3cc(O)ccc3SC[C@H]21
Ki [1]: 30 nM | Ki [8]: > 5000 nM | EC50 (D(2) dopamine receptor [2]): 0.013 nM | Ki (D(2) dopamine receptor [9]): 1.14 nM | Ki (D(3) dopamine receptor [5]): 2.87 nM | Intrinsic activity [10]: 45% | EC50 (D(3) dopamine receptor [11]): 0.007 nM | FB (Rattus norvegicus [12]): 4 | LL (Rattus norvegicus [13]): 3 | Ya (Rattus norvegicus [14]): 0 | Ki (D(4) dopamine receptor [7]): 17.6 nM | Sni (Rattus norvegicus [15]): 4

CCCN1CCO[C@@H]2c3cc(O)ccc3OC[C@H]21 [listing 2 of 2 here]
Intrinsic activity [16]: 54% | Activity [17]: Antagonist

CCCN1CCOC2c3cc(O)ccc3SCC21 (trans isomer)
Ki (D(2) dopamine receptor [4]): 533 nM | Ki (D(3) dopamine receptor [5]): 1.56 nM | Ki (D(4) dopamine receptor [7]): 44.4 nM

CCCN1CCOC2c3cc(O)ccc3[S+]([O-])CC21 (stereo unspecified)
Ki [18]: Not Active | Ki (D(2) dopamine receptor [9]): 197 nM | Ki (D(3) dopamine receptor [5]): 29 nM | IC50 (D(4) dopamine receptor [19]): > 10000 nM

CCCN1CCO[C@@H]2c3cc(O)ccc3SC[C@@H]21 (relative stereo)
Ki [18]: Not Active | EC50 (D(2) dopamine receptor [2]): 122 nM | Ki (D(2) dopamine receptor [9]): 74 nM | Ki (D(3) dopamine receptor [5]): 3.58 nM | Intrinsic activity [10]: 57% | Activity [17]: Antagonist | EC50 (D(3) dopamine receptor [11]): 36 nM | FB (Rattus norvegicus [12]): 0 | LL (Rattus norvegicus [13]): 0 | Ya (Rattus norvegicus [14]): 11 | Ki (D(4) dopamine receptor [7]): 193 nM | Sni (Rattus norvegicus [15]): 0

CCCN1CCO[C@H]2c3cc(O)ccc3OC[C@@H]21
Ki (D(2) dopamine receptor [4]): > 10000 nM | Ki (D(3) dopamine receptor [5]): > 10000 nM

CCCN1CCO[C@@H]2c3cc(O)ccc3OC[C@H]21 (relative stereo)
Ki (D(2) dopamine receptor [4]): > 10000 nM | Ki (D(3) dopamine receptor [5]): 78 nM

CCCN1CCO[C@@H]2c3cc(O)ccc3OC[C@@H]21 (relative stereo)
Ki (D(2) dopamine receptor [4]): > 10000 nM | Ki (D(3) dopamine receptor [5]): > 10000 nM

CCCN1CCO[C@H]2c3cc(O)ccc3SC[C@@H]21
Ki [1]: > 1000 nM | Ki [8]: > 5000 nM | Ki (D(2) dopamine receptor [9]): 854 nM | Ki (D(3) dopamine receptor [5]): 3000 nM | Ki (D(4) dopamine receptor [7]): > 3300 nM
